Consider one molecule from ChEMBL document CHEMBL2046351, “Discovery of cyclic sulfone hydroxyethylamines as potent and selective β-site APP-cleaving enzyme 1 (BACE1) inhibitors: structure-based design and in vivo reduction of amyloid β-peptides” (J Med Chem, 2012).

Structures are written as SMILES.

One data set addresses Cathepsin D (Homo sapiens, UniProt P07339). Description: Inhibition of human recombinant CatD using Mca-GKPILFFRLK(DNP)-dR-NH2 as substrate after 1 hr by fluorescence analysis.
For data set [1], the system named is MDR1 (human). Description: Apparent permeability across MDCK cells expressing human MDR1 at 5 uM after 2 hrs by LC-MS analysis. It is filed as ADME, cell-based, Canis lupus familiaris. Conditions: dog. The gist of the method:
(§1)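 MDCK cells retrovirally transduced with human MDR1, seeded on transwells ≥3 days; bidirectional transport at 5 μM, 2 h, 37 °C, LC/MS quantitation. Papp = (dQ/dt)/(A·C0), A 0.11 cm2; ER = Papp B>A / Papp A>B. Means of at least three experiments.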

In data set [2] the test system is MDR1 (human). In words: Efflux ratio of permeability from basolateral to apical over apical to basolateral side of MDCK cells expressing human MDR1 at 5 uM after 2 hrs by LC/MS analysis. It is filed as ADME, cell-based, Canis lupus familiaris. Conditions: dog. The gist of the method:
as §1

The nature of data set [3]: AUC (0 to infinity) in C57BL/6 mouse at 2 umol/kg, iv dosed in N-methyl pyrrolidone/blank plasma (10:90 v/v) by LC/MS/MS analysis. The data set is classed as ADME, organism-based. Details: dose 2 umol/kg, time infinity, route intravenous. The gist of the method: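 Male C57BL/6 mice got a single injection into the saphenous vein under light anaesthesia at 5 mL/kg. Blood was taken at 5 and 30 min and 1, 2, 4, 6 and 8 h (n = 3 per time). Blood was extracted by acetonitrile precipitation and quantified by LC-MS/MS against a weighted linear calibration. AUC came from noncompartmental analysis with 1/Y weighting.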

A short description of data set [4]: Blood clearance in C57BL/6 mouse at 2 umol/kg, iv dosed in N-methyl pyrrolidone/blank plasma (10:90 v/v) by LC/MS/MS analysis. It is filed as ADME, organism-based. The gist of the method:
(§2)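 Male C57BL/6 mice, saphenous vein injection under light anesthesia, 5 mL/kg. Blood at 5, 30 min and 1, 2, 4, 6, 8 h; brain at 5 min, 1, 4, 8 h; n = 3/time. LC-MS/MS after acetonitrile precipitation (brain water-homogenized). Noncompartmental analysis, 1/Y weighting, terminal slope from ≥3 points.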

The nature of data set [5]: Volume of distribution at steady state in C57BL/6 mouse at 2 umol/kg, iv dosed in N-methyl pyrrolidone/blank plasma (10:90 v/v) by LC/MS/MS analysis. Conditions: read-out: Vdss. The data set is classed as ADME, organism-based. The essentials: as §2
Data set [6] is described as follows: Half life in C57BL/6 mouse at 2 umol/kg, iv dosed in N-methyl pyrrolidone/blank plasma (10:90 v/v) by LC/MS/MS analysis. The data set is classed as ADME, organism-based. The essentials: as §2
The nature of data set [7]: AUC (0 to infinity) in C57BL/6 mouse at 30 umol/kg, po dosed in carboxymethyl cellulose 0.5% w/v in water/Tween 80 (99.5/0.5, v/v) by LC/MS/MS analysis. It is filed as ADME, organism-based. Details: dose 30 umol/kg, route oral, time infinity. To be noted: in vivo. The gist of the method:
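Male C57BL/6 mice were dosed by oral gavage at 10 mL/kg. Blood was sampled at 0.25, 0.5, 1, 2, 4 and 6 h postdose, extracted by acetonitrile precipitation and quantified by LC-MS/MS (typical LLOQ 0.4 ng/mL). AUCinf was obtained by noncompartmental analysis of concentration–time profiles, weighting 1/Y, with at least three terminal log-linear points.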

A short description of data set [8]: Oral bioavailability in C57BL/6 mouse at 30 umol/kg dosed in carboxymethyl cellulose 0.5% w/v in water/Tween 80 (99.5/0.5, v/v) by LC/MS/MS analysis. Conditions: in vivo. It is filed as ADME, organism-based. The gist of the method:
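Oral gavage (10 mL/kg) to male C57BL/6 mice with iv reference segment (2 μmol/kg, NMP/blank plasma 10:90). Noncompartmental analysis of LC-MS/MS blood profiles, 1/Y weighting; %F = dose-normalized oral AUC / dose-normalized iv AUC × 100, assuming linear pharmacokinetics between doses.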

Data set [9] deals with Brain. In words: Drug uptake in C57BL/6 mouse brain at 60 umol/kg, po dosed in carboxymethyl cellulose 0.5% w/v in water/Tween 80 (99.5/0.5, v/v) measured 1 hr post dosing by LC/MS/MS analysis. The data set is classed as ADME, organism-based. To be noted: in vivo. The essentials:
(§3)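 Male C57BL/6 mice dosed by oral gavage, 10 mL/kg. Blood sampled 0.25, 0.5, 1, 2, 4, 6 h; brain at 1 and/or 4 h; n = 3 per time. Blood acetonitrile-precipitated, brain water-homogenized then precipitated; LC-MS/MS with weighted linear calibration.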

Data set [10] is described as follows: Drug uptake in C57BL/6 mouse blood at 60 umol/kg, po dosed in carboxymethyl cellulose 0.5% w/v in water/Tween 80 (99.5/0.5, v/v) measured 1 hr post dosing by LC/MS/MS analysis. The data set is classed as ADME, organism-based. Conditions: read-out: Drug uptake. The essentials: as §3
Data set [11] relates to Brain. In words: Drug uptake in C57BL/6 mouse brain at 60 umol/kg, po dosed in carboxymethyl cellulose 0.5% w/v in water/Tween 80 (99.5/0.5, v/v) measured 4 hrs post dosing by LC/MS/MS analysis. It is filed as ADME, organism-based. Conditions: in vivo. The essentials: as §3
The nature of data set [12]: Drug uptake in C57BL/6 mouse blood at 60 umol/kg, po dosed in carboxymethyl cellulose 0.5% w/v in water/Tween 80 (99.5/0.5, v/v) measured 4 hrs post dosing by LC/MS/MS analysis. It is filed as ADME, organism-based. Conditions: read-out: Drug uptake. The essentials:
as §3

Data set [13] can be described thus: Ratio of drug uptake in brain to blood in C57BL/6 mouse at 60 umol/kg, po dosed in carboxymethyl cellulose 0.5% w/v in water/Tween 80 (99.5/0.5, v/v) measured 1 hr post dosing by LC/MS/MS analysis. It is filed as ADME, organism-based. The essentials:
as §3

Data set [14] can be described thus: Ratio of drug uptake in brain to blood in C57BL/6 mouse at 60 umol/kg, po dosed in carboxymethyl cellulose 0.5% w/v in water/Tween 80 (99.5/0.5, v/v) measured 4 hrs post dosing by LC/MS/MS analysis. The data set is classed as ADME, organism-based. The gist of the method:
as §3

The species named for a further data set is Homo sapiens. In words: Selectivity index, ratio of IC50 for human recombinant CatD to IC50 for human recombinant BACE1.
A further data set addresses Beta-secretase 1 (Homo sapiens, UniProt P56817).

Sequence of Beta-secretase 1 (P56817 whole entry): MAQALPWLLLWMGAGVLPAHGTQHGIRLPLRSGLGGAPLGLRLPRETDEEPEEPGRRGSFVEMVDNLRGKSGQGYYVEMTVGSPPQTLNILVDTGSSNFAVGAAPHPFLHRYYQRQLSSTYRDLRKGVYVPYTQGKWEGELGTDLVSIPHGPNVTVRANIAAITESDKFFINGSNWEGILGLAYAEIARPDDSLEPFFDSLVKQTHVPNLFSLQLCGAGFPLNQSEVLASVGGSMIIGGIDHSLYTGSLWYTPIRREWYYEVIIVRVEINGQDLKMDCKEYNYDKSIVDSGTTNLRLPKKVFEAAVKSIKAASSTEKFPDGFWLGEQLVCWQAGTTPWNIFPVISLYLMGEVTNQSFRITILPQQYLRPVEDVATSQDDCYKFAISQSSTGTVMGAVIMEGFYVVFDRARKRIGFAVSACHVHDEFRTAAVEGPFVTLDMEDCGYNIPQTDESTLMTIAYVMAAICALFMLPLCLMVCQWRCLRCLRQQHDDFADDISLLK
Sequence of Cathepsin D (P07339 65-162 limits assumed): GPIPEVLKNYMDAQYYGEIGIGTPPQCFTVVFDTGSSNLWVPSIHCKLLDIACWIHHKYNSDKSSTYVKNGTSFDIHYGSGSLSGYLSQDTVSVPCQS
Sequence of Cathepsin D (P07339 169-412 limits assumed): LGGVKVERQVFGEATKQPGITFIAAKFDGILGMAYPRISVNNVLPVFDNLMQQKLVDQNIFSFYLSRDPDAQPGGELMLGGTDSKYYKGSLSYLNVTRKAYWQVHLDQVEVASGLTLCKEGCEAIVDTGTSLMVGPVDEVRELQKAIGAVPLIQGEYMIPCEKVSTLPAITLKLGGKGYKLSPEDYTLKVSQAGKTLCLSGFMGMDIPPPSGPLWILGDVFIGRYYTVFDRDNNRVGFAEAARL

What is called IC50 is the point on the concentration scale where inhibition reaches its midpoint. One may read the Papp as a coefficient for how fast a substance crosses the barrier. The efflux ratio is the permeability from basolateral to apical divided by that in the opposite direction, in the common usage. By AUC(0-inf) is commonly meant total exposure, with the tail of the curve extrapolated. What is called clearance is the rate of elimination divided by the concentration. Read a low clearance as a low capacity for elimination. By half-life is commonly meant the time needed for the level to fall by half in the phase considered. Higher therefore signals slow decline. As a reminder, the bioavailability is the share of a dose that reaches the circulation, judged against a reference dose that is usually intravenous. What is called Kp is tissue or fluid exposure divided by exposure in the circulation. `CC(C)(C)c1cccc(CN[C@H]2CS(=O)(=O)C[C@@H](Cc3ccc(N)c(Br)c3)[C@@H]2O)c1`: the values for the IC50 on Cathepsin D and on Beta-secretase 1 were 720 nM and 140 nM, respectively. Moreover, the Papp at 2 h, 5 µM in the data set on MDR1 (human) [1] was found to be 13 ×10⁻⁶ cm/s. For the same molecule, the efflux ratio at 2 h, 5 µM with MDR1 (human) [2] is 2. The AUC(0-inf) in data set [3] amounted to 4.09 µM·h; in data set [7], 6.43 µM·h. The molecule further registered a clearance in data set [4] of 8.1 mL/min/kg. Further, the Vd in data set [5] was found to be 1.6 L/kg. In [6], the half-life is 4 h. Moreover, the bioavailability in data set [8] worked out at 10%. Moreover, the values for the Drug uptake with Brain [9] and in the data set on Brain [11] were 2.17 nmol/g and 1.92 nmol/g, respectively. Further, in [10], the concentration at 1 h is 4.07 µM. Further, in [12], the concentration at 4 h came out at 2.98 µM. Moreover, the Kp at 1 h in data set [13] stood at 0.5. Further, in data set [14], the Kp at 4 h amounted to 0.6. Moreover, the Ratio IC50 in the data set filed under Homo sapiens worked out at 5.
